This note sets out measurements from ChEMBL document CHEMBL1671857, “Inducible resistance of fish bacterial pathogens to the antimicrobial peptide cecropin B” (2008).

Calls of active or inactive are those of the source. The calls are words filed in the database; no cut-off is given here.

A short description of assay [1]: Antimicrobial activity against Vibrio anguillarum 775 selected after passage with 120 ug/ml of compound. Format: functional.
Assay [2] relates to CHSE-214. As to the kind of experiment: Antimicrobial activity against compound-exposed Vibrio anguillarum 775 infected in CHSE-214 cells assessed as increase in adhesion to cells at 120 ug/ml after 90 mins relative to control. It counts as functional, cell-based. The procedure, abridged: (§1)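 CHSE-214 cells (CO2-independent medium, 10% FBS, 20°C, no antibiotics) at 80% confluence were incubated with mid-log V. anguillarum (unexposed or cecropin B-exposed) at an MOI of 100 for 0–90 min at ~22°C. Monolayers were washed twice in PBS and lysed with 1% Triton X-100, and lysates were plated. Adherent bacteria were counted per CHSE-214 cell.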

The test system of assay [3] is Vibrio vulnificus. Nature of the assay: Antimicrobial activity against Vibrio vulnificus assessed as appearance of rugose membrane shape at 70 ug/ml by SEM. It counts as functional, organism-based. The procedure, abridged:
(§2)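 Exponential-phase broth cultures, with or without prior cecropin B exposure, were adhered 10 min at room temperature to poly-L-lysine-coated chips. Chips were fixed in 2% glutaraldehyde in cacodylate buffer for 30 min, then in 1% osmium tetroxide overnight. Samples were dehydrated through an ethanol series, critical-point dried, gold sputter-coated and examined by scanning electron microscopy.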

Assay [4] concerns CHSE-214. As to the kind of experiment: Antimicrobial activity against compound-exposed Vibrio anguillarum 775 infected in CHSE-214 cells assessed as increase in adhesion to cells at 120 ug/ml after 60 mins relative to control. Format: functional, cell-based. The procedure, abridged:
as §1

Assay [5] has as its system Vibrio vulnificus. As to the kind of experiment: Antimicrobial activity against Vibrio vulnificus assessed as increase in bacterial survival at 100 ug/ml by broth culture growth inhibition assay. Format: functional, organism-based. In short, it runs like this: (§3)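 Broth growth-inhibition assay in tryptic soy broth (1% NaCl for vibrios) at 25°C, 200 rpm. Cultures started at 1 × 10^7 CFU/ml and were mixed 1:1 with cecropin B-containing medium. OD570 was read every 4 h for 16 h. Fractional survival is the area under the growth curve (Simpson's rule) relative to the untreated control.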

For assay [6], the system named is Vibrio vulnificus. Nature of the assay: Antimicrobial activity against Vibrio vulnificus assessed as reduced cell size at 70 ug/ml by SEM. It counts as functional, organism-based. The procedure, abridged: as §2
Assay [7] concerns Pseudomonas fluorescens. Nature of the assay: Antimicrobial activity against Pseudomonas fluorescens selected after 20 ug/ml of drug exposure. Format: functional. In short, it runs like this: (§4)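 Bacteria were grown 16 h in broth with cecropin B at a concentration chosen empirically to allow growth to mid-log (OD600 ~0.4). Cultures were then diluted to 1 × 10^7 CFU/ml and the MIC was determined by the 16-h OD570 growth-curve area method. Mean ± SD of three experiments, each in triplicate.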

Assay [8] can be described thus: Antimicrobial activity against Vibrio anguillarum 775 selected after 120 ug/ml of drug exposure. It counts as functional. The procedure, abridged:
as §4

Assay [9] relates to Yersinia ruckeri. Nature of the assay: Antimicrobial activity against Yersinia ruckeri assessed as increase in bacterial survival at 100 ug/ml by broth culture growth inhibition assay. It counts as functional. The procedure, abridged:
as §3

The subject of assay [10] is Yersinia ruckeri. As to the kind of experiment: Antimicrobial activity against Yersinia ruckeri assessed as appearance of ridges on outer surface of the bacterial cell at 90 ug/ml by SEM. It counts as functional. In short, it runs like this: as §2
Assay [11] concerns Yersinia ruckeri. As to the kind of experiment: Antimicrobial activity against Yersinia ruckeri. Format: functional. The procedure, abridged:
(§5)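 Exponential-phase cultures (overnight broth diluted 1:1,000) in tryptic soy broth, with 1% NaCl added for vibrios, at 25°C. Cultures at 1 × 10^7 CFU/ml were mixed with an equal volume of medium containing cecropin B and shaken at 200 rpm. OD570 was read every 4 h over 16 h. Growth-curve area (Simpson's rule) was divided by the drug-free control to give a fractional area. MIC is the x-intercept of the trend line of fractional area versus concentration. Mean ± SD of three experiments, each in triplicate.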

Assay [12] has as its system Pseudomonas fluorescens. Nature of the assay: Antimicrobial activity against Pseudomonas fluorescens. Format: functional. In short, it runs like this:
as §5

Assay [13] concerns Vibrio vulnificus. As to the kind of experiment: Antimicrobial activity against Vibrio vulnificus assessed as loss of flagella at 70 ug/ml by SEM. It counts as functional, organism-based. The procedure, abridged:
as §2

Assay [14] deals with Vibrio vulnificus. Nature of the assay: Antimicrobial activity against Vibrio vulnificus selected after 70 ug/ml of drug exposure. Format: functional. The procedure, abridged:
as §4

The test system of assay [15] is Vibrio anguillarum 775. Nature of the assay: Antimicrobial activity against Vibrio anguillarum 775 assessed as reduction in extracellular product secreted by cells at 120 ug/ml. Format: functional. In short, it runs like this:
as §2

The subject of assay [16] is CHSE-214. As to the kind of experiment: Antimicrobial activity against compound-exposed Vibrio anguillarum 775 infected in CHSE-214 cells assessed as increase in adhesion to cells at 120 ug/ml after 30 mins relative to control. It counts as functional, cell-based. In short, it runs like this: as §1
Assay [17] deals with Vibrio anguillarum 775. As to the kind of experiment: Antimicrobial activity against Vibrio anguillarum 775 assessed as increase in bacterial survival at 100 ug/ml by broth culture growth inhibition assay. It counts as functional. In short, it runs like this:
as §3

Assay [18] relates to Vibrio vulnificus. As to the kind of experiment: Antimicrobial activity against Vibrio vulnificus. Format: functional. In short, it runs like this:
as §5

Assay [19] can be described thus: Antimicrobial activity against Vibrio anguillarum 775. Format: functional. The procedure, abridged: as §5
For assay [20], the system named is Vibrio anguillarum 775. As to the kind of experiment: Antimicrobial activity against Vibrio anguillarum 775 infected in medaka fish assessed as mortality at 120 ug/ml by immersion challenge assay. Format: functional. The procedure, abridged:
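Groups of 20 medaka, 7–8 months old, were immersed 90 min in PBS (pH 7.3, 1.0% NaCl) containing 1 × 10^5 CFU/ml V. anguillarum, either unexposed or pre-exposed to 120 μg/ml cecropin B. Cumulative mortality was recorded over 14 days. Three separate experiments, mean ± SD.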

The MIC is the lowest concentration found to suppress growth.

As for “H-KWKVFKKIEKMGRNIRNGIVKAGPAIAVLGEAKAL-NH2 [CECROPIN B]”, the MIC in assay [1] stood at 142 mg/L; in the assay on Pseudomonas fluorescens [7], 24 mg/L; in [8] it was 209 mg/L; with Yersinia ruckeri [11] it was 100 mg/L; against Pseudomonas fluorescens [12], 25 mg/L; with Vibrio vulnificus [14], 136 mg/L. In addition, the figures for the MIC (against Vibrio vulnificus [18]; in assay [19]) were 85 mg/L and 147 mg/L, respectively. Moreover, the result in the assay on CHSE-214 [2], in the assay on Vibrio vulnificus [3], in the assay with CHSE-214 [4], in the assay on Vibrio vulnificus [5], with Vibrio vulnificus [6] and in the assay on Yersinia ruckeri [9] was inactive. The outcome in the assay with Yersinia ruckeri [10], in the assay with Vibrio vulnificus [13], in the assay on Vibrio anguillarum 775 [15], in the assay on CHSE-214 [16], in the assay with Vibrio anguillarum 775 [17] and in the assay with Vibrio anguillarum 775 [20] was inactive.
